Data as given in ChEMBL document CHEMBL1138216, “Design and synthesis of novel derivatives of the muscarinic agonist tetra(ethylene glycol)(3-methoxy-1,2,5-thiadiazol-4-yl) [3-(1-methyl-1,2,5,6-tetrahydropyrid-3-yl)-1,2,5-thiadiazol-4-yl] ether (CDD-0304): effects of structural modifications on the binding and activity at muscarinic receptor …” (J Med Chem, 2006).
Changes are numbered by the printed parent chain. Activity calls are given as the source filed them. The rule behind the calls is not given here.

Tests used:
[1] = biological target: Muscarinic acetylcholine receptor M1 (Homo sapiens, UniProt P11229, E170K); format: functional, cell-based, L929
Sequence of Muscarinic acetylcholine receptor M1 (Homo sapiens, UniProt P11229, E170K) (P11229 whole entry E170K): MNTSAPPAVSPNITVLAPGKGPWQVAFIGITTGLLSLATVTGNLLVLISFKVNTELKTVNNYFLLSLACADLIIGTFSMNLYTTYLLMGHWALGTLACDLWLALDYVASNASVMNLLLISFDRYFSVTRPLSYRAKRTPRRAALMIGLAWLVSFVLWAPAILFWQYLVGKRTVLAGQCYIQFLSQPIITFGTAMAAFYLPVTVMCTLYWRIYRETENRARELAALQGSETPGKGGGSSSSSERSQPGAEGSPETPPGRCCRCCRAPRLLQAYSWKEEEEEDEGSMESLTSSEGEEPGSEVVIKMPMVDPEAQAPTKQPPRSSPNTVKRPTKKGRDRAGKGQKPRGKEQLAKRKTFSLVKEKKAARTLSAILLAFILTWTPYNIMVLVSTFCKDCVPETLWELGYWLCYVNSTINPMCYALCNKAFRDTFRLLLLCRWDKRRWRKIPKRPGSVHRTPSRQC

[2] = biological target: T1, Muscarinic acetylcholine receptor M1/M5 chimeric protein (Homo sapiens, UniProt P08912+P11229); assay: Agonist activity at human M1/M5(o2) chimeric receptor expressed in A9 L cells assessed as stimulation of phosphoinositide hydrolysis; format: functional, cell-based, L929
T1 sequence (P11229 whole entry): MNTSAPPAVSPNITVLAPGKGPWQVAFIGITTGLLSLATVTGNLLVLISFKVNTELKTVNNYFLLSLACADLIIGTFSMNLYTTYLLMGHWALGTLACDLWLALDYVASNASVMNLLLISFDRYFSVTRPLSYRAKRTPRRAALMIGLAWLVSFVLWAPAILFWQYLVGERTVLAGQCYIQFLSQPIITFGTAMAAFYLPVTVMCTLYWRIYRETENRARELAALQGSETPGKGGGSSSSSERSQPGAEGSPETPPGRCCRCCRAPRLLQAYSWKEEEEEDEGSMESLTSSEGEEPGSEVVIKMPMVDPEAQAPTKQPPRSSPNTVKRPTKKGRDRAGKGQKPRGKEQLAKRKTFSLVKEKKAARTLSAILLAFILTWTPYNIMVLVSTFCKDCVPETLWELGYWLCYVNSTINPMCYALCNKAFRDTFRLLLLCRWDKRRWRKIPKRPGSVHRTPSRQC
T1 sequence (P08912 whole entry): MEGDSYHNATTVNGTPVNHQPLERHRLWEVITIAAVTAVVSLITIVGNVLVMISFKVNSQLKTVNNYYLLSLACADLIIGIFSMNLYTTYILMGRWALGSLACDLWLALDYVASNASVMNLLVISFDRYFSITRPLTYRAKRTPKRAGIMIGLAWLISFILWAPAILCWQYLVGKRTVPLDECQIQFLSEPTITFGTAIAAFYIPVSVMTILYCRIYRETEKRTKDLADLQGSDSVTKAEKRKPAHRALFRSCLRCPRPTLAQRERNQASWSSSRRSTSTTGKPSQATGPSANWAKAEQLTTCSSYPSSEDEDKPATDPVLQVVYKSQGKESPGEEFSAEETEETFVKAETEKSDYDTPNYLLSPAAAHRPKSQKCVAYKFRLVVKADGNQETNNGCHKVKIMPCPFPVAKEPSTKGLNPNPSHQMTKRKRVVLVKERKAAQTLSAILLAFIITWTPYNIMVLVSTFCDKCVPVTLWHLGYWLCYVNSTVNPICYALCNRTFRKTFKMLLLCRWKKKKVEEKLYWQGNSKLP

[3] = biological target: Muscarinic acetylcholine receptor M1 (Homo sapiens, UniProt P11229, Q185E); format: functional, cell-based, L929
Sequence of Muscarinic acetylcholine receptor M1 (Homo sapiens, UniProt P11229, Q185E) (P11229 whole entry Q185E): as the sequence (P11229 whole entry E170K) above, with K170E, Q185E counted along it

[4] = biological target: T1, Muscarinic acetylcholine receptor M1/M5 chimeric protein; assay: Inhibition of [3H](R)-QNB binding to human M1/M5(o2o3) chimeric receptor expressed in A9 L cells; format: cell-based, A9L
[5] = system: T2, Muscarinic acetylcholine receptor M1 (Homo sapiens), P11229 [E170K]; assay: Agonist activity at human M1 receptor E170K mutant expressed in A9 L cells assessed as stimulation of phosphoinositide hydrolysis relative to carbachol; format: functional, cell-based; conditions: L929
T2 sequence (whole entry): T1 sequence (P11229 whole entry) with E170K
Method in brief: (§1)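 A9 L cells stably expressing the receptor, seeded 24 h, labelled overnight with 10 µCi/mL [3H]inositol in inositol-free DMEM; ligands in HBSS with 10 mM LiCl, 20 mM HEPES, 37 °C, 1 h; formic acid extraction, inositol phosphates counted by SPA beads.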

[6] = biological target: T3, Muscarinic acetylcholine receptor M1/M5 chimeric protein (Homo sapiens) (UniProt P11229+P08912); assay: Agonist activity at human M1/M5(o3) chimeric receptor expressed in A9 L cells assessed as stimulation of phosphoinositide hydrolysis relative to carbachol; format: functional, cell-based; conditions: L929
Method in brief: as §1

[7] = biological target: T1, Muscarinic acetylcholine receptor M1/M5 chimeric protein; assay: Agonist activity at human M1/M5(o3) chimeric receptor expressed in A9 L cells assessed as stimulation of phosphoinositide hydrolysis; format: functional, cell-based, L929
[8] = system: T4, Muscarinic acetylcholine receptor M1 (Homo sapiens), P11229 [Q185E]; assay: Agonist activity at human M1 receptor Q185E mutant expressed in A9 L cells assessed as stimulation of phosphoinositide hydrolysis relative to carbachol; format: functional, cell-based; conditions: L929
T4 sequence (whole entry): T1 sequence (P11229 whole entry) with Q185E
Method in brief: as §1

[9] = biological target: Muscarinic acetylcholine receptor M1 (Homo sapiens, UniProt P11229, T192A); assay: Inhibition of [3H](R)-QNB binding to human M1 receptor Thr192Ala mutant expressed in A9 L cells; format: cell-based, A9L
Sequence of Muscarinic acetylcholine receptor M1 (Homo sapiens, UniProt P11229, T192A) (P11229 whole entry T192A): as the sequence (P11229 whole entry E170K) above, with K170E, T192A counted along it

[10] = biological target: T1, Muscarinic acetylcholine receptor M1/M5 chimeric protein; assay: Inhibition of [3H](R)-QNB binding to human M1/M5(o3) chimeric receptor expressed in A9 L cells; format: cell-based, A9L
[11] = biological target: T3, Muscarinic acetylcholine receptor M1/M5 chimeric protein (Homo sapiens); assay: Agonist activity at human M1/M5(o2o3) chimeric receptor expressed in A9 L cells assessed as stimulation of phosphoinositide hydrolysis relative to carbachol; format: functional, cell-based; conditions: L929
Method in brief: as §1

[12] = biological target: T3, Muscarinic acetylcholine receptor M1/M5 chimeric protein (Homo sapiens); assay: Agonist activity at human M1/M5(o2) chimeric receptor expressed in A9 L cells assessed as stimulation of phosphoinositide hydrolysis relative to carbachol; format: functional, cell-based; conditions: L929
Method in brief: as §1

[13] = biological target: T5, Muscarinic acetylcholine receptor M5 (Homo sapiens) (UniProt P08912); assay: Agonist activity at human M5 receptor expressed in A9 L cells assessed as stimulation of phosphoinositide hydrolysis relative to carbachol; format: functional, cell-based; conditions: L929
T5 sequence (whole entry): T1 sequence (P08912 whole entry)
Method in brief: as §1

[14] = biological target: T6, Muscarinic acetylcholine receptor M1 (Homo sapiens) (UniProt P11229); assay: Agonist activity at human M1 receptor expressed in A9 L cells assessed as stimulation of phosphoinositide hydrolysis relative to carbachol; format: functional, cell-based; conditions: L929
T6 sequence (whole entry): T1 sequence (P11229 whole entry)
Method in brief: as §1

[15] = biological target: T1, Muscarinic acetylcholine receptor M1/M5 chimeric protein; assay: Inhibition of [3H](R)-QNB binding to human M1/M5(o2) chimeric receptor expressed in A9 L cells; format: cell-based, A9L

CN1CCC=C(c2nsnc2OCCOCCOCCOCCOc2nsnc2C2=CCCN(C)C2)C1
EC50 [1]: 10 nM
EC50 [2]: 79.4 nM
EC50 [3]: 50.1 nM
Ki [4]: 100 nM
Smax [5]: 66%
Smax [6]: 23%
EC50 [7]: 631 nM
Smax [8]: 50%
Ki [9]: 100 nM
Ki [10]: 20 nM
Smax [11]: 2%
Smax [12]: 34%
Activity [13]: inactive
Smax [14]: 69%
Ki [15]: 39.8 nM
